Assay results from different studies.
Compare with care: the assays were run in different laboratories.
Cell line: HepG2
Observed: cell growth or viability

Compound | assay | conditions | IC50 [µM]
COc1ccc(-c2cc(C(F)(F)F)c3c(N)c(C(=O)N4CCCC4)sc3n2)cc1 |  | 72 h | > 50
CC(C)=CCC[C@](C)(O)[C@H]1CC[C@]2(C)[C@@H]1[C@H](O)C[C@@H]1[C@@]3(C)CC[C@H](O)C(C)(C)[C@@H]3[C@@H](O[C@@H]3O[C@H](CO)[C@@H](O)[C@H](O)[C@H]3O)C[C@]12C | CCK-8 | 24 h | 32
COc1cc(NC(=N)CC(O)c2cc3c(F)cc(F)cc3c3cc(C(F)(F)F)ccc23)ccc1Br (centres unmarked) | neutral red | 24 h | 15.3
C#CCn1c(C(=O)/C=C/c2ccc(F)cc2)nc2ccccc21 | LDH | 48 h | 1.72
N=C(CC(O)c1cc2c(F)cc(F)cc2c2cc(C(F)(F)F)ccc12)Nc1ccc(-c2ccc(F)cc2)cc1 (centres unmarked) | neutral red | 24 h | 10.5
Nc1c(C(=O)Nc2cccnc2)sc2nc(-c3ccccc3)cc(C(F)(F)F)c12 |  | 72 h | > 100
CC1=C(O)C(=O)C=C2C1=CC=C1[C@@]2(C)CC[C@@]2(C)[C@@H]3C[C@](C)(C(=O)O)CC[C@]3(C)CC[C@]12C | CCK-8 | 24 h | 2.53
Nc1c(C(=O)N2CC(F)(F)C2)sc2ncccc12 |  | 72 h | > 100
Fc1ccc2c(-c3nc(Cc4ccccc4)cs3)nn(Cc3ccc(Cl)cc3Cl)c2c1 |  | 48 h | 25.1
N=C(CC(O)c1cc2c(F)cc(F)cc2c2cc(C(F)(F)F)ccc12)Nc1ccccc1I (centres unmarked) | neutral red | 24 h | 160
CN[C@@H]1C[C@H]2O[C@@](C)([C@@H]1OC)n1c3ccccc3c3c4c(c5c6ccccc6n2c5c31)C(=O)NC4 |  |  | 0.0383
